Screening results (PubChem)
Most compounds without a hit are left out; they make up all but 0.77% or so of the library.
mIAP activ – activators of mouse IAP, primary screen, biochemical, luminescence, uHTS | AID 2805, 2010 | muIAP, CDP-Star luminescence, 30 min; active compounds read high; 1 = vehicle-only enzyme signal, 0 = enzyme-free wells | activation factor at 10 µM | hit rate 0.24% among 330,000;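 active = activation factor of at least 2 at 20 µM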
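Assay system: mouse IAP enzyme; Reagent: CDP-Star chemiluminescent phosphatase substrate; Compound: DMSO-dissolved test compounds; Incubation: 30 min, room temperature; Technique: luminescence from enzymatic CDP-Star hydrolysis; Controls: DMSO-only wells and no-enzyme negative control.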
hIAP block – human IAP inhibitors, primary screen, biochemical, luminescence, uHTS; Intestinal-type alkaline phosphatase (Homo sapiens), P09923; purified IAP, CDP-Star luminescence, 30 min; inhibition, % at 10 µM; hit rate 0.12% among 330,000;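 active = inhibition reaching a set limit with compound at 10 µM in the primary screen, cut at about 35% in these data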;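 also: plate controls were DMSO wells with enzyme for no effect and no-enzyme buffer wells for full effect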
Target sequence (P09923 whole entry, looked up): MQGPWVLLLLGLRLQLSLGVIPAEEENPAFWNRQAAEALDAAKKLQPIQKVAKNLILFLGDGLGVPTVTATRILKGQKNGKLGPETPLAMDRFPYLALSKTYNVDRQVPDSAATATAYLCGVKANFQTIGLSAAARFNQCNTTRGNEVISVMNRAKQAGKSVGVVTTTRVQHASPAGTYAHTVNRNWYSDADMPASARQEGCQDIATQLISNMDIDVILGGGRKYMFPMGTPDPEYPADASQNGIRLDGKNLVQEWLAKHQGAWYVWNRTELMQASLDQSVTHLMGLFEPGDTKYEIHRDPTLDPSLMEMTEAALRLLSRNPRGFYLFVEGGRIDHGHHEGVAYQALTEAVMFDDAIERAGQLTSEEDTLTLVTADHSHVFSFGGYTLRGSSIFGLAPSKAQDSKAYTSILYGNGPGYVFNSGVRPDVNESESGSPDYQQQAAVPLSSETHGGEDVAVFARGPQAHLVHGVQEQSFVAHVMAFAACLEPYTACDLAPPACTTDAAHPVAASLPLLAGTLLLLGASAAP
bIAP inh – bovine intestinal alkaline phosphatase inhibitors, primary screen, selectivity assay for TNAP inhibitor project, biochemical, bovine IAP, CDP-star luminescence | alkaline phosphatase, intestinal [Bos taurus] | purified bovine IAP, 30 min | inhibition, % at 20 µM | 190,000 tested, under 10 active;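 active = over 50% inhibition of intestinal alkaline phosphatase at 20 µM in the single-dose screen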
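test system = bovine IAP enzyme | medium = DEA buffer 100 mM, pH 9.8, with MgCl2 1.0 mM, ZnCl2 0.02 mM | detection = luminescence | dosing = single compound dose of 20 µM, 2% DMSO final | incubation = 30 min reaction at room temperature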
bIAP act – bovine intestinal alkaline phosphatase activators, primary screen, biochemical, bovine IAP, CDP-star luminescence; activation factor at 20 µM; purified bovine IAP, 30 min; active compounds read high; fold of DMSO-control signal, blank-subtracted; alkaline phosphatase, intestinal [Bos taurus]; hit rate 0.17% among 200,000;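 active = activation factor of 2 or more at 20 µM, a signal rise over negative controls twice the positive control's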
hIAP activ – human IAP activators, primary screen, biochemical, luminescence, uHTS; Intestinal-type alkaline phosphatase (Homo sapiens), P09923; purified human IAP, CDP-Star luminescence, 30 min; active compounds read high; 1 = vehicle-only enzyme, 0 = enzyme-free background; activation factor at 10 µM; hit rate 0.16% among 330,000; AID 2524, 2010;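 active = activation factor of the enzyme at least 2-fold when tested at 20 µM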
mIAP inh – inhibitors of mouse IAP, primary screen, biochemical, luminescence, uHTS; intestinal alkaline phosphatase [Mus musculus]; hit rate 0.2% among 330,000; purified mouse IAP, CDP-Star luminescence, 30 min; inhibition, % at 10 µM; AID 2806, 2010;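 active = inhibition of at least 40% at 10 µM in the primary screen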;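 also: plate controls were DMSO with enzyme for no effect and no enzyme wells for full effect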
hIAP act confirm – human IAP activators, confirmation, biochemical, luminescence, single concentration, uHTS hits. activation (%Activity, negative = activation), % at 8.3 µM. purified IAP, CDP-Star luminescence, 30 min; active compounds read low. shares compounds with hIAP activ. hit rate 10% among 880;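 active = at least twofold enzyme activation in any of six single-dose repeats, which the averaged readout prints as negative percent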
* marks the source's active call; other numbers are inactive results; / = not tested or not shown.

SMILES	mIAP activ	hIAP block	bIAP inh	bIAP act	hIAP activ	mIAP inh	hIAP act confirm
O=C(Nc1ccc(N2CCOCC2)cc1)c1ccc2nc(-c3ccco3)c(-c3ccco3)nc2c1	0.92	-18	14	0.9	1.2	8	/
O=C(N/N=C/c1ccc(O)cc1)c1cc(C2CC2)[nH]n1	1.1	7	/	/	0.93	-7	/
O=c1c2ccccc2nc(N/N=C/c2c(O)ccc3ccccc23)n1O	0.88	-103	-17	1.2	2*	12	-54*
CCCCCCc1nc(C(N)=O)c2[nH]c(=O)n(-c3ccc(OCC)cc3)c2n1	1	-131	/	/	2.3*	-3	2
Cn1nc(OC(=O)Nc2ccccc2)cc1C(F)(F)F	1.1	-34	9	0.9	1.3	-14	/
O=C(CNS(=O)(=O)c1ccccc1)NNC(=O)C(Cl)Cl	0.75	-123	-34	1.3	2.2*	25	-6
CCCOC(=O)c1ccc(Oc2c(-c3ccc(O)cc3O)n[nH]c2C)cc1	1.1	-132	-48	1.5	2.3*	-12	-62
COc1c(C)cc(C(=O)C2CCCN(C(=O)/C=C/c3ccccn3)C2)cc1C (centres undefined)	1.1	1	11	0.9	0.99	-14	/
Cc1ccc(-c2[nH]ncc2C(=O)c2cccc(F)c2)c(O)c1	0.96	-105	/	/	2*	4	6
CCCCN1CCC(COC(=O)c2cc(Cl)c(N)c3c2OCCO3)CC1	0.94	9	/	/	0.91	6	/
O=C(N/N=C/c1ccco1)c1cc(-c2ccc(Br)s2)[nH]n1	0.84	2	/	/	0.98	16	/
COc1ccc(C(C)NC(=S)NCc2ccc(F)cc2)cc1OC (centres undefined)	1.1	0	/	/	1	-13	/
Cc1cc(C)cc(N(CC(=O)NC2CCCC2)C(=O)CNC(=O)c2cccs2)c1	0.91	14	/	/	0.86	10	/
CCOC(=O)N1N=C(c2ccc(OC)cc2)CC1(O)C(F)(F)F (centres undefined)	0.91	-19	-8	1.1	1.2	9	/
COc1cccc(/C=N/NC(=O)c2cc(-c3ccccn3)nc3ccccc23)c1O	1	-113	/	/	2.1*	0	-1
CC1(C)Oc2ccc3ccc(=O)oc3c2/C(=C/Nc2ccccc2)C1=O	0.59	4	16	0.8	0.96	41*	/
Cc1cccc(NC(=S)NC2CCCC2)c1	1.1	-5	-9	1.1	1.1	-14	/
CC1=C(SCCC#N)S/C(=C2\SC(C)=C(SCCC#N)S2)S1	0.8	-14	10	0.9	1.1	20	/
N#CC(C#N)=NNc1ccc([N+](=O)[O-])cc1	0.66	35*	/	/	0.65	34	-62
CC(C)(C)N/N=C/c1c(O)n(-c2ccc(Cl)cn2)c(=O)c2ccccc12	1	-103	-6	1.1	2*	0	-93*
COc1ccc(NC(=O)CCN2CCN(S(=O)(=O)c3cc(Cl)ccc3OC)CC2)cc1	0.94	36*	4	1	0.64	6	36
Cc1cc(NC(=O)C2CC(=O)N(c3ccc(Cl)cc3)C2)no1 (centres undefined)	1.1	-2	/	/	1	-9	/
CC(=O)N/N=C/c1cc(C(C)C)cc(/C=N/NC(C)=O)c1O	0.89	-154	-43	1.4	2.5*	11	-11
O=c1ccc2c(-c3ccccc3)c3ccc(O)cc3oc-2c1	0.81	14	/	/	0.86	19	/
CC(=O)N1[C@H](C)C=C[C@]1(Cc1ccccc1)C(=O)NCCc1c[nH]c2ccccc12	0.99	16	/	/	0.84	1	/
COc1ccc(N(C(=O)c2ccn[nH]2)C(C(=O)NC2CCCC2)c2ccc(F)cc2)cc1 (centres undefined)	1.5	-148	/	/	2.5*	-51	3
CCCCN(CCCC)S(=O)(=O)c1ccc(NC(=O)Cc2cccs2)cc1	1.3	3	/	0.4	0.97	-26	/
CCn1c2ccccc2c2cc(/C=N/n3cn[nH]c3=S)ccc21	0.88	-13	4	1	1.1	12	/
